Here are results for one compound from ChEMBL document CHEMBL5647697, “Akt inhibition synergizes with polycomb repressive complex 2 inhibition in the treatment of multiple myeloma” (2019).

In test [1] the test system is NCI-H929. The test can be described thus: Induction of apoptosis in human NCI-H929 cells assessed as necrotic cells preincubated in presence of 5 micromol/L UNC1999 for 48 hrs followed by compound addition at 2 micromol/L incubated for 12 hrs by annexin V/PI staining based flow cytometry (reference value: 2.61%). It counts as functional. The conditions noted are these: dose 2 µmol/L, at 2 µM. Background: In flow cytometry, cells or beads pass a laser one at a time.

Test [2] concerns OPM-2/BTZ. The test can be described thus: Cytotoxicity against human OPM-2/BTZ cells assessed as reduction in cell viability at 0.3125 to 10 micromol/L after 48 hrs by MTS assay. It is filed as functional, cell-based. The settings on record: dose 0.3125-10 µmol/L. The gist of the method: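 Seven myeloma lines (MM.1S, H929, OPM2/BTZ among them) exposed to TAS-117 at increasing concentrations up to 10 μmol/L for 48 h. Viability read by MTS against an untreated control; mean ± SD of triplicates.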

In test [3] the test system is MM1.S. The test is described as follows: Downregulation of E2F1 mRNA expression in human MM1.S cells incubated at 0.3 to 3 micromol/L for 24 hrs by qRT-PCR analysis. It is filed as functional, cell-based. The conditions noted are these: dose 0.3-3 µmol/L. The gist of the method: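 MM.1S and H929 cells given TAS-117 at the indicated doses for 24 h. mRNA measured by RT-qPCR, fold change after normalization to GAPDH; SD of triplicates; significance versus untreated control.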

Test [4] concerns OPM-2. The test can be described thus: Synergistic activity against human OPM-2 cells assessed as combination index preincubated in presence of 1.25 uM UNC1999 for 72 hrs followed by compound addition at 5 uM incubated for 48 hrs by MTT assay. It counts as functional. (In general: Tetrazolium dyes change colour on reduction, which living cells bring about.)
For test [5], the system named is OPM-2. The test is described as follows: Synergistic activity against human OPM-2 cells assessed as combination index preincubated in presence of 1.25 uM UNC1999 for 72 hrs followed by compound addition at 1.25 uM incubated for 48 hrs by MTT assay. It is filed as functional.
In test [6] the test system is MM1.S. The test is described as follows: Upregulation of EZH1 mRNA expression in human MM1.S cells at 0.03 to 3 micromo/L at 6 to 48 hrs by qRT-PCR analysis. It counts as functional, cell-based. The conditions noted are these: dose 0.03-3 µmol/L, time 6-48 hrs. In a few lines: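 EZH1 mRNA was measured by qRT-PCR in MM.1S and H929 cells. Dose series: cells were treated with graded TAS-117 for 24 h. Time course: cells were treated with 3 μmol/L for the indicated times. Fold change is after GAPDH normalization, relative to the untreated control. Data are SD of triplicates.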
In general terms: Real-time PCR tracks product formation cycle by cycle.

Test [7] relates to NCI-H929. The test is described as follows: Synergistic activity against human NCI-H929 cells assessed as combination index […] in presence of 5 uM GSK126 […] compound addition at 0.5 uM incubated for 48 hrs by […]. It is filed as functional. The gist of the method:
(§1)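 Cells were exposed to the EZH2/EZH1 inhibitor (UNC1999 or GSK126) for 72 h in total, with the Akt inhibitor added for the last 48 h. Viability was read by MTS assay relative to untreated control cells, in triplicate. The combination index for each dose pair came from isobologram analysis.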

Test [8] deals with NCI-H929. The test is described as follows: Upregulation of H3K27me3 protein expression in human NCI-H929 cells at 0.3 to 5 micromol/L for 6 to 48 hrs by Western blot analysis. It is filed as functional, cell-based. The settings on record: dose 0.3-5 µmol/L, time 6-48 hrs. The gist of the method: (§2)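 H3K27me3 was detected by immunoblot in MM.1S and H929 cells. Cells were given graded TAS-117 for 48 h, or 5 μmol/L for the indicated times. Signal is quantified relative to the H3 loading control.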

Test [9] concerns MM1.S. The test is described as follows: Upregulation of BIM mRNA expression in human MM1.S cells at 1 micromol/L after 24 hrs by qRT-PCR analysis. The settings on record: dose 1.0 µmol/L. It is filed as functional, cell-based.
Test [10] has as its system MM1.S. The test can be described thus: Upregulation of CDKN1B mRNA expression in human MM1.S cells at 1 micromol/L after 24 hrs by qRT-PCR analysis. It counts as functional, cell-based. The conditions noted are these: dose 1.0 µmol/L.
The test system of test [11] is MM1.S. The test can be described thus: Downregulation of phospho-Rb protein expression in human MM1.S cells incubated at 0.3 to 3 micromol/L for 48 hrs by Western blot analysis. It is filed as functional, cell-based. The settings on record: dose 0.3-3 µmol/L. In a few lines: (§3)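 MM.1S and H929 cells given TAS-117 at the indicated doses for 48 h. Protein levels assessed by immunoblot.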

The test system of test [12] is NCI-H929. The test is described as follows: Induction of apoptosis in human NCI-H929 cells assessed as necrotic cells at 5 micromol/L incubated for 48 hrs by annexin V/PI staining based flow cytometry (reference value: 2.61%). It counts as functional. The conditions noted are these: dose 5 µmol/L, at 5 µM.
Test [13] has as its system MM1.S. The test is described as follows: Synergistic activity against human MM.1S cells assessed as combination index […] compound addition at 0.125 uM incubated for 48 hrs by […]. It is filed as functional. The gist of the method: as §1
Test [14] relates to NCI-H929. The test is described as follows: Induction of apoptosis in human NCI-H929 cells assessed as live cells at 2 micromol/L incubated for 12 hrs by annexin V/PI staining based flow cytometry (reference value: 95.6%). It is filed as functional. The conditions noted are these: dose 2 µmol/L, at 2 µM.
Test [15] has as its system MM1.S. The test is described as follows: Downregulation of EZH2 protein expression in human MM1.S cells at 0.3 to 5 micromol/L for 6 to 48 hrs by Western blot analysis. It is filed as functional, cell-based. The conditions noted are these: dose 0.3-5 µmol/L, time 6-48 hrs. The gist of the method: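 MM.1S and H929 cells exposed to TAS-117 at the indicated doses for 48 h, or to 5 μmol/L for the indicated times. Immunoblot with GAPDH, Akt and H3 as loading controls; EZH2 quantified relative to GAPDH.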

For test [16], the system named is OPM-2. The test is described as follows: Synergistic activity against human OPM-2 cells assessed as combination index preincubated in presence of 5 uM GSK126 for 72 hrs followed by compound addition at 1.25 uM incubated for 48 hrs by MTT assay. It is filed as functional.
Test [17] has as its system MM1.S. The test can be described thus: Upregulation of H3K27me3 protein expression in human MM1.S cells at 0.3 to 5 micromol/L for 6 to 48 hrs by Western blot analysis. It counts as functional, cell-based. The conditions noted are these: dose 0.3-5 µmol/L, time 6-48 hrs. The gist of the method:
as §2

For test [18], the system named is OPM-2. The test is described as follows: Effects on EZH2 protein expression in human OPM-2 cells at 3 micromol/L incubated for 24 hrs by Western blot analysis. The conditions noted are these: dose 3.0 µmol/L. It is filed as functional, cell-based.
For test [19], the system named is NCI-H929. The test is described as follows: Downregulation of CDK2 protein expression in human NCI-H929 cells incubated at 0.3 to 3 micromol/L for 48 hrs by Western blot analysis. It counts as functional, cell-based. The conditions noted are these: dose 0.3-3 µmol/L. In a few lines: as §3
For test [20], the system named is NCI-H929. The test can be described thus: Upregulation of BIM mRNA expression in human NCI-H929 cells at 1 micromol/L after 24 hrs by qRT-PCR analysis. It counts as functional, cell-based. The settings on record: dose 1.0 µmol/L. The gist of the method:
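Cells were exposed to 1 μmol/L TAS-117 for 24 h. mRNA of FOXO3, FOXO4, BIM and CDKN1B was measured by qRT-PCR in H929 cells. Fold change is relative to the untreated control after normalization to GAPDH. Data are SD of triplicates.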

The subject of test [21] is OPM-2/BTZ. The test is described as follows: Downregulation of cyclin D1 protein expression in human OPM-2/BTZ cells incubated at 0.3 to 3 micromol/L for 48 hrs by Western blot analysis. It is filed as functional, cell-based. The conditions noted are these: dose 0.3-3 µmol/L.
For test [22], the system named is MM1.S. The test is described as follows: Cytotoxicity against human MM1.S cells transduced with EZH1 assessed as enhanced sensitivity at 0.156 to 2.5 micromol/L 48 hrs by MTS assay. It counts as functional, cell-based. The settings on record: dose 0.156-2.5 µmol/L. In a few lines: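 MM.1S or H929 cells transduced with lentiviral shRNA against EZH1 or against luciferase (shLuc control), then given TAS-117 at the indicated doses for 48 h. Viability by MTS relative to untreated control; mean ± SD of triplicates; compared with shLuc.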

Test [23] deals with OPM-2/BTZ. The test can be described thus: Synergistic activity against human OPM-2/BTZ cells assessed as combination index preincubated in presence of 2.5 uM UNC1999 for 72 hrs followed by compound addition at 0.5 uM incubated for 48 hrs by MTT assay. It is filed as functional.
The test system of test [24] is NCI-H929. The test is described as follows: Synergistic activity against human NCI-H929 cells assessed as combination index […] in presence of 2.5 uM UNC1999 […] at 0.125 uM incubated for 48 hrs by […]. It is filed as functional. In a few lines: as §1

Active and inactive are the calls of the source. The calls are words filed in the database; no cut-off is given here.

For `C[C@]1(O)C[C@@](N)(c2ccc(-c3nc4n(c3-c3ccccc3)COc3ccncc3-4)cc2)C1` [PIFUSERTIB], the Activity with NCI-H929 [1] is 2.15%; in the test with MM1.S [6] it was “Dose-Dependent Effect”; in the test with NCI-H929 [12] it was 0.84%; in the test on NCI-H929 [14] it was 91.7%. Besides, the outcome in the test with OPM-2/BTZ [2], with MM1.S [3], with NCI-H929 [8], in the test with MM1.S [9], in the test on MM1.S [10] and with MM1.S [11] was Active. The outcome in the test on MM1.S [15], in the test on MM1.S [17], in the test with NCI-H929 [19], in the test with NCI-H929 [20], in the test with OPM-2/BTZ [21] and with MM1.S [22] was Active. In addition, the CI with OPM-2 [4] is on record as 1.743; in the test with OPM-2 [5], 1.33; in the test with NCI-H929 [7], 7.883; with MM1.S [13], 0.751; in the test with OPM-2 [16] it was 1.44; with OPM-2/BTZ [23] it was 0.499. For the same compound, the CI with NCI-H929 [24] amounted to 0.783. Further, in the test with OPM-2 [18], the result was inactive.
